Assay results published in ChEMBL document CHEMBL1139475, “Structural, mutagenic, and kinetic analysis of the binding of substrates and inhibitors of human phenylethanolamine N-methyltransferase” (J Med Chem, 2005).

Legend:
[1] = molecular target: Phenylethanolamine N-methyltransferase (Homo sapiens, UniProt P11086, K57A); assay: (§1) Activity of human PNMT K57A mutant assessed as phenylethanolamine methylation
Outline: (§2)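 C-terminally His6-tagged human PNMT mutants made by site-directed mutagenesis, expressed in E. coli BL21(DE3)-pLysS, and purified by Ni affinity then gel filtration. Steady-state kinetics used 50 mM potassium phosphate pH 8.0 with [3H]-AdoMet and phenylethanolamine, each varied between 0.3 and 3 × Km. Incubation was 30 min at 30 °C, quenched with borate pH 10, extracted into toluene/isoamyl alcohol, and counted by scintillation.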

[2] = molecular target: Phenylethanolamine N-methyltransferase (Homo sapiens, UniProt P11086, E219A); assay: (§3) Activity of human PNMT E219A mutant assessed as phenylethanolamine methylation; outline: as §2
[3] = molecular target: T1, Phenylethanolamine N-methyltransferase (Homo sapiens, UniProt P11086); assay: Activity of human wild type PNMT assessed as phenylethanolamine methylation
T1 sequence (P11086 whole entry): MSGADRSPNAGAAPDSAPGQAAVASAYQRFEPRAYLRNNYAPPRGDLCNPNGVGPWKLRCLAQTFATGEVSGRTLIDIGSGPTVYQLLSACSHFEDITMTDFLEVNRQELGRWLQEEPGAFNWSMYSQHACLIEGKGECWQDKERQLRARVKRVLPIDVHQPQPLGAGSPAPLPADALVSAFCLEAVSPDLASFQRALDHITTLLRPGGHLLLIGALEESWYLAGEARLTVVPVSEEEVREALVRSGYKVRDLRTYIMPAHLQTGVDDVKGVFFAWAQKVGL

[4] = molecular target: Phenylethanolamine N-methyltransferase (Homo sapiens, UniProt P11086, V53A); assay: (§4) Activity of human PNMT V53A mutant assessed as phenylethanolamine methylation; outline: as §2
[5] = molecular target: Phenylethanolamine N-methyltransferase (Homo sapiens, UniProt P11086, D267A); assay: Activity of human PNMT D267A mutant assessed as phenylethanolamine methylation
[6] = molecular target: Phenylethanolamine N-methyltransferase (Homo sapiens, UniProt P11086, D267N); assay: (§5) Activity of human PNMT D267N mutant assessed as phenylethanolamine methylation; outline: as §2
[7] = molecular target: T1, Phenylethanolamine N-methyltransferase; assay: Binding affinity to human free PNMT
[8] = Binding affinity to human PNMT-S-adenosyl-L-methionine complex
[9] = substrate: C[S+](CC[C@H](N)C(=O)[O-])C[C@H]1O[C@@H](n2cnc3c(N)ncnc32)[C@H](O)[C@@H]1O; assay: as §4; outline: as §2
[10] = substrate: NCC(O)c1ccc(Cl)c(Cl)c1; assay: as §4; outline: as §2
[11] = substrate: C[S+](CC[C@H](N)C(=O)[O-])C[C@H]1O[C@@H](n2cnc3c(N)ncnc32)[C@H](O)[C@@H]1O; assay: as §5; outline: as §2
[12] = substrate: NCC(O)c1ccc(Cl)c(Cl)c1; assay: as §5; outline: as §2
[13] = substrate: C[S+](CC[C@H](N)C(=O)[O-])C[C@H]1O[C@@H](n2cnc3c(N)ncnc32)[C@H](O)[C@@H]1O; conditions: Homo sapiens
[14] = substrate: NCC(O)c1ccc(Cl)c(Cl)c1; conditions: Homo sapiens
[15] = substrate: C[S+](CC[C@H](N)C(=O)[O-])C[C@H]1O[C@@H](n2cnc3c(N)ncnc32)[C@H](O)[C@@H]1O; assay: as §1; outline: as §2
[16] = substrate: NCC(O)c1ccc(Cl)c(Cl)c1; assay: as §1; outline: as §2
[17] = substrate: C[S+](CC[C@H](N)C(=O)[O-])C[C@H]1O[C@@H](n2cnc3c(N)ncnc32)[C@H](O)[C@@H]1O; assay: as §3; outline: as §2
[18] = substrate: NCC(O)c1ccc(Cl)c(Cl)c1; assay: as §3; outline: as §2
[19] = substrate: C[S+](CC[C@H](N)C(=O)[O-])C[C@H]1O[C@@H](n2cnc3c(N)ncnc32)[C@H](O)[C@@H]1O; conditions: Homo sapiens; remark: listed apart in the source
[20] = substrate: NCC(O)c1ccc(Cl)c(Cl)c1; conditions: Homo sapiens; remark: listed apart in the source

C[S+](CC[C@H](N)C(=O)[O-])C[C@H]1O[C@@H](n2cnc3c(N)ncnc32)[C@H](O)[C@@H]1O (stereo not given in full) [ADEMETIONINE]
Kd [1]: 10.7 µM
Kd [2]: 7.5 µM
Kd [3]: 4.8 µM
Kd [4]: 7.1 µM
Kd [5]: 11 µM
Kd [6]: 7.5 µM

CC(N)c1cccc(Cl)c1Cl (stereo not given)
Ki [7]: 1.33 µM
Ki [8]: 0.072 µM

B1: Phenylethanolamine N-methyltransferase (Homo sapiens), P11086 V53A (protein)
chain: MSGADRSPNAGAAPDSAPGQAAVASAYQRFEPRAYLRNNYAPPRGDLCNPNGAGPWKLRCLAQTFATGEVSGRTLIDIGSGPTVYQLLSACSHFEDITMTDFLEVNRQELGRWLQEEPGAFNWSMYSQHACLIEGKGECWQDKERQLRARVKRVLPIDVHQPQPLGAGSPAPLPADALVSAFCLEAVSPDLASFQRALDHITTLLRPGGHLLLIGALEESWYLAGEARLTVVPVSEEEVREALVRSGYKVRDLRTYIMPAHLQTGVDDVKGVFFAWAQKVGL
Km [9]: 9.6 µM
Km [10]: 1630 µM

B2: Phenylethanolamine N-methyltransferase (Homo sapiens), P11086 D267N (protein)
chain: MSGADRSPNAGAAPDSAPGQAAVASAYQRFEPRAYLRNNYAPPRGDLCNPNGVGPWKLRCLAQTFATGEVSGRTLIDIGSGPTVYQLLSACSHFEDITMTDFLEVNRQELGRWLQEEPGAFNWSMYSQHACLIEGKGECWQDKERQLRARVKRVLPIDVHQPQPLGAGSPAPLPADALVSAFCLEAVSPDLASFQRALDHITTLLRPGGHLLLIGALEESWYLAGEARLTVVPVSEEEVREALVRSGYKVRDLRTYIMPAHLQTGVNDVKGVFFAWAQKVGL
Km [11]: 7.1 µM
Km [12]: 1640 µM

B3: Phenylethanolamine N-methyltransferase (Homo sapiens), P11086 (protein)
chain: MSGADRSPNAGAAPDSAPGQAAVASAYQRFEPRAYLRNNYAPPRGDLCNPNGVGPWKLRCLAQTFATGEVSGRTLIDIGSGPTVYQLLSACSHFEDITMTDFLEVNRQELGRWLQEEPGAFNWSMYSQHACLIEGKGECWQDKERQLRARVKRVLPIDVHQPQPLGAGSPAPLPADALVSAFCLEAVSPDLASFQRALDHITTLLRPGGHLLLIGALEESWYLAGEARLTVVPVSEEEVREALVRSGYKVRDLRTYIMPAHLQTGVDDVKGVFFAWAQKVGL
Km [13]: 1.2 µM
Km [14]: 100 µM

B4: Phenylethanolamine N-methyltransferase (Homo sapiens), P11086 K57A (protein)
chain: MSGADRSPNAGAAPDSAPGQAAVASAYQRFEPRAYLRNNYAPPRGDLCNPNGVGPWALRCLAQTFATGEVSGRTLIDIGSGPTVYQLLSACSHFEDITMTDFLEVNRQELGRWLQEEPGAFNWSMYSQHACLIEGKGECWQDKERQLRARVKRVLPIDVHQPQPLGAGSPAPLPADALVSAFCLEAVSPDLASFQRALDHITTLLRPGGHLLLIGALEESWYLAGEARLTVVPVSEEEVREALVRSGYKVRDLRTYIMPAHLQTGVDDVKGVFFAWAQKVGL
Km [15]: 11.7 µM
Km [16]: 1310 µM

B5: Phenylethanolamine N-methyltransferase (Homo sapiens), P11086 E219A (protein)
chain: MSGADRSPNAGAAPDSAPGQAAVASAYQRFEPRAYLRNNYAPPRGDLCNPNGVGPWKLRCLAQTFATGEVSGRTLIDIGSGPTVYQLLSACSHFEDITMTDFLEVNRQELGRWLQEEPGAFNWSMYSQHACLIEGKGECWQDKERQLRARVKRVLPIDVHQPQPLGAGSPAPLPADALVSAFCLEAVSPDLASFQRALDHITTLLRPGGHLLLIGALEASWYLAGEARLTVVPVSEEEVREALVRSGYKVRDLRTYIMPAHLQTGVDDVKGVFFAWAQKVGL
Km [17]: 7.1 µM
Km [18]: 580 µM

B6: Phenylethanolamine N-methyltransferase (Homo sapiens), P11086 D267A (protein)
chain: MSGADRSPNAGAAPDSAPGQAAVASAYQRFEPRAYLRNNYAPPRGDLCNPNGVGPWKLRCLAQTFATGEVSGRTLIDIGSGPTVYQLLSACSHFEDITMTDFLEVNRQELGRWLQEEPGAFNWSMYSQHACLIEGKGECWQDKERQLRARVKRVLPIDVHQPQPLGAGSPAPLPADALVSAFCLEAVSPDLASFQRALDHITTLLRPGGHLLLIGALEESWYLAGEARLTVVPVSEEEVREALVRSGYKVRDLRTYIMPAHLQTGVADVKGVFFAWAQKVGL
Km [19]: 2.4 µM
Km [20]: 2050 µM
